Source: ChEMBL document CHEMBL3352407, “Griseorhodins D-F, neuroactive intermediates and end products of post-PKS tailoring modification in Griseorhodin biosynthesis” (J Nat Prod, 2014)
Activity calls are given as the source filed them.

Experiments:
[1] = target: 5-hydroxytryptamine receptor 2B (Homo sapiens) (UniProt P41595); assay: Displacement of [3H]LSD from human serotonin 5-HT2B receptor expressed in HEK cells at 10 uM after 90 mins by microbeta counting analysis; type: cell-based; conditions: HEK293
Method in brief: (§1)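 Primary radioligand displacement screen, run by PDSP/NIMH. Receptor panel includes muscarinic M1–M5. Activity threshold 10 μM. Targets with significant binding went on to secondary Ki assays.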

[2] = target: Alpha-1A adrenergic receptor (Homo sapiens) (UniProt P35348); assay: Displacement of [3H]prazosin from adrenergic alpha1A receptor (unknown origin) at 10 uM after 90 mins by microbeta counting analysis; method in brief: as §1
[3] = target: D(1B) dopamine receptor (Homo sapiens) (UniProt P21918); assay: Displacement of [3H]SCH23390 from human dopamine D5 receptor expressed in HEKT cells at 10 uM after 90 mins by microbeta counting analysis; type: cell-based; method in brief: as §1
[4] = target: Muscarinic acetylcholine receptor M3 (Homo sapiens) (UniProt P20309); assay: Binding affinity to human M3 receptor expressed in CHO Flp-In cells at 10 uM after 90 mins by microbeta counting analysis; type: cell-based; method in brief: as §1
[5] = target: Muscarinic acetylcholine receptor M2 (Homo sapiens) (UniProt P08172); assay: Binding affinity to human M2 receptor expressed in CHO cells at 10 uM after 90 mins by microbeta counting analysis; type: cell-based; method in brief: as §1
[6] = species: Rattus norvegicus; assay: Displacement of [3H]DTG from rat sigma2 receptor at 10 uM after 90 mins by microbeta counting analysis; method in brief: as §1
[7] = target: D(3) dopamine receptor (Rattus norvegicus) (UniProt P19020); assay: Displacement of [3H]N-methylspiperone from rat dopamine D3 receptor expressed in HEKT cells at 10 uM after 90 mins by microbeta counting analysis; type: cell-based; method in brief: as §1
[8] = tested on: DRG neuron; assay: Increase in Ca2+ uptake in mouse DRG neurons at 20 ug/ml by Fura-2 dye-based fluorescence microscopy; type: functional
Method in brief: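 Mouse DRG cells plated in medium with additives and loaded with the Ca2+ dye Fura-2 AM. Compound applied directly at 20 μg/mL. Read-out is the fraction of cells showing a rise in Ca2+ concentration.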

[9] = target: 5-hydroxytryptamine receptor 1D (Homo sapiens) (UniProt P28221); assay: Displacement of [3H]5-CT from human serotonin 5-HT1D receptor expressed in HEKT cells at 10 uM after 90 mins by microbeta counting analysis; type: cell-based; method in brief: as §1
[10] = target: Histamine H3 receptor (Homo sapiens) (UniProt Q9Y5N1); assay: Displacement of [3H]alpha-methylhistamine from human H3 histamine receptor expressed in HEK cells at 10 uM after 90 mins by microbeta counting analysis; type: cell-based; conditions: HEK293; method in brief: as §1
[11] = target: Muscarinic acetylcholine receptor M1 (Homo sapiens) (UniProt P11229); assay: Binding affinity to human M1 receptor expressed in CHO cells at 10 uM after 90 mins by microbeta counting analysis; type: cell-based; method in brief: as §1
[12] = target: Sodium-dependent dopamine transporter (Homo sapiens) (UniProt Q01959); assay: Displacement of [3H]WIN35428 from human DAT expressed in HEK cells at 10 uM after 90 mins by microbeta counting analysis; type: cell-based; conditions: HEK293
[13] = target: Kappa-type opioid receptor (Homo sapiens) (UniProt P41145); assay: Displacement of [3H]U69593 from kappa opioid receptor (unknown origin) expressed in HEK cells at 10 uM after 90 mins by microbeta counting analysis; type: cell-based; conditions: HEK293; method in brief: as §1
[14] = target: 5-hydroxytryptamine receptor 4 (Homo sapiens) (UniProt Q13639); assay: Displacement of [3H]GR113808 from human serotonin 5-HT4 receptor at 10 uM after 90 mins by microbeta counting analysis; method in brief: as §1
[15] = target: 5-hydroxytryptamine receptor 1B (Homo sapiens) (UniProt P28222); assay: Displacement of [3H]5-CT from human serotonin 5-HT1B receptor expressed in HEK cells at 10 uM after 90 mins by microbeta counting analysis; type: cell-based; conditions: HEK293; method in brief: as §1
[16] = target: Sigma non-opioid intracellular receptor 1 (Rattus norvegicus) (UniProt Q9R0C9); assay: Displacement of [3H]pentazocine from rat sigma1 receptor at 10 uM after 90 mins by microbeta counting analysis; method in brief: as §1
[17] = target: 5-hydroxytryptamine receptor 7 (Homo sapiens) (UniProt P34969); assay: Displacement of [3H]LSD from human serotonin 5-HT7 receptor expressed in HEK cells at 10 uM after 90 mins by microbeta counting analysis; type: cell-based; conditions: HEK293; method in brief: as §1
[18] = target: Histamine H2 receptor (Homo sapiens) (UniProt P25021); assay: Binding affinity to human H2 histamine receptor expressed in HEK cells at 10 uM after 90 mins by microbeta counting analysis; type: cell-based; conditions: HEK293; method in brief: as §1
[19] = target: Beta-2 adrenergic receptor (Homo sapiens) (UniProt P07550); assay: Displacement of [3H]CGP12177 from human adrenergic beta2 receptor expressed in HEK Flp-In cells at 10 uM after 90 mins by microbeta counting analysis; type: cell-based; conditions: HEK293; method in brief: as §1
[20] = target: Beta-1 adrenergic receptor (Homo sapiens) (UniProt P08588); assay: Binding affinity to human adrenergic beta1 receptor expressed in CHO Flp-In cells at 10 uM after 90 mins by microbeta counting analysis; type: cell-based; method in brief: as §1
[21] = target: Sodium-dependent serotonin transporter (Homo sapiens) (UniProt P31645); assay: Displacement of [3H]citalopram from SERT (unknown origin) expressed in HEK cells at 10 uM after 90 mins by microbeta counting analysis; type: cell-based; conditions: HEK293; method in brief: as §1
[22] = target: 5-hydroxytryptamine receptor 6 (Homo sapiens) (UniProt P50406); assay: Displacement of [3H]LSD from human serotonin 5-HT6 receptor expressed in HEK cells at 10 uM after 90 mins by microbeta counting analysis; type: cell-based; conditions: HEK293; method in brief: as §1
[23] = target: Alpha-2C adrenergic receptor (Homo sapiens) (UniProt P18825); assay: Displacement of [3H]rauwolscine from adrenergic alpha2C receptor (unknown origin) expressed in MDCK cells at 10 uM after 90 mins by microbeta counting analysis; type: cell-based; method in brief: as §1
[24] = target: Histamine H1 receptor (Homo sapiens) (UniProt P35367); assay: Displacement of [3H]pyrilamine from human H1 histamine receptor expressed in HEK cells at 10 uM after 90 mins by microbeta counting analysis; type: cell-based; conditions: HEK293; method in brief: as §1
[25] = target: Voltage-gated L-type calcium channel (Rattus norvegicus, UniProt P22002+Q02485+P27732); assay: Binding affinity to rat calcium channel at 10 uM after 90 mins by microbeta counting analysis; conditions: 1.5 h; method in brief: as §1
[26] = target: Muscarinic acetylcholine receptor M4 (Homo sapiens) (UniProt P08173); assay: Binding affinity to human M4 receptor expressed in CHO cells at 10 uM after 90 mins by microbeta counting analysis; type: cell-based; method in brief: as §1
[27] = target: Alpha-1B adrenergic receptor (Homo sapiens) (UniProt P35368); assay: Displacement of [3H]prazosin from adrenergic alpha1B receptor (unknown origin) expressed in HEKT cells at 10 uM after 90 mins by microbeta counting analysis; type: cell-based; method in brief: as §1
[28] = target: 5-hydroxytryptamine receptor 2C (Homo sapiens) (UniProt P28335); assay: Displacement of [3H]Mesulergine from human serotonin 5-HT2C receptor expressed in Flp-IN HEK cells at 10 uM after 90 mins by microbeta counting analysis; type: cell-based; conditions: HEK293; method in brief: as §1
[29] = target: D(4) dopamine receptor (Homo sapiens) (UniProt P21917); assay: Displacement of [3H]N-methylspiperone from human dopamine D4 receptor at 10 uM after 90 mins by microbeta counting analysis; method in brief: as §1
[30] = target: Histamine H4 receptor (Homo sapiens) (UniProt Q9H3N8); assay: Displacement of [3H]histamine from human H4 histamine receptor expressed in HEK cells at 10 uM after 90 mins by microbeta counting analysis; type: cell-based; conditions: HEK293; method in brief: as §1
[31] = target: D(2) dopamine receptor (Homo sapiens) (UniProt P14416); assay: Displacement of [3H]N-methylspiperone from human dopamine D2 receptor at 10 uM after 90 mins by microbeta counting analysis; method in brief: as §1
[32] = target: 5-hydroxytryptamine receptor 5A (Homo sapiens) (UniProt P47898); assay: Displacement of [3H]LSD from human serotonin 5-HT5A receptor expressed in Flp-In CHO cells at 10 uM after 90 mins by microbeta counting analysis; type: cell-based; method in brief: as §1
[33] = target: Delta-type opioid receptor (Homo sapiens) (UniProt P41143); assay: Displacement of [3H]DADLE from delta opioid receptor (unknown origin) expressed in HEK cells at 10 uM after 90 mins by microbeta counting analysis; type: cell-based; conditions: HEK293; method in brief: as §1
[34] = species: Rattus norvegicus; assay: Binding affinity to rat GABAB receptor at 10 uM after 90 mins by microbeta counting analysis; method in brief: as §1
[35] = target: Alpha-1D adrenergic receptor (Homo sapiens) (UniProt P25100); assay: Displacement of [3H]prazosin from adrenergic alpha1D receptor (unknown origin) at 10 uM after 90 mins by microbeta counting analysis; method in brief: as §1
[36] = target: Muscarinic acetylcholine receptor M5 (Homo sapiens) (UniProt P08912); assay: Binding affinity to human M5 receptor expressed in CHO cells at 10 uM after 90 mins by microbeta counting analysis; type: cell-based; method in brief: as §1
[37] = target: Alpha-2B adrenergic receptor (Homo sapiens) (UniProt P18089); assay: Displacement of [3H]rauwolscine from adrenergic alpha2B receptor (unknown origin) expressed in HEKT cells at 10 uM after 90 mins by microbeta counting analysis; type: cell-based; method in brief: as §1
[38] = target: 5-hydroxytryptamine receptor 1E (Homo sapiens) (UniProt P28566); assay: Displacement of [3H]5-HT from human serotonin 5-HT1E receptor expressed in HEK cells at 10 uM after 90 mins by microbeta counting analysis; type: cell-based; conditions: HEK293; method in brief: as §1
[39] = target: Beta-3 adrenergic receptor (Homo sapiens) (UniProt P13945); assay: Binding affinity to human adrenergic beta3 receptor expressed in HEK Flp-In cells at 10 uM after 90 mins by microbeta counting analysis; type: cell-based; conditions: HEK293; method in brief: as §1
[40] = target: Mu-type opioid receptor (Homo sapiens) (UniProt P35372); assay: Displacement of [3H]DAMGO from mu opioid receptor (unknown origin) expressed in HEK cells at 10 uM after 90 mins by microbeta counting analysis; type: cell-based; conditions: HEK293; method in brief: as §1
[41] = target: 5-hydroxytryptamine receptor 3A (Homo sapiens) (UniProt P46098); assay: Displacement of [3H]GR65630 from human serotonin 5-HT3 receptor expressed in HEKT cells at 10 uM after 90 mins by microbeta counting analysis; type: cell-based; method in brief: as §1
[42] = target: Alpha-2A adrenergic receptor (Homo sapiens) (UniProt P08913); assay: Displacement of [3H]rauwolscine from adrenergic alpha2A receptor (unknown origin) expressed in MDCK cells at 10 uM after 90 mins by microbeta counting analysis; type: cell-based; method in brief: as §1
[43] = target: 5-hydroxytryptamine receptor 1A (Homo sapiens) (UniProt P08908); assay: Displacement of [3H]Way100635 from human serotonin 5-HT1A receptor expressed in CHO cells at 10 uM after 90 mins by microbeta counting analysis; type: cell-based; method in brief: as §1
[44] = target: D(1A) dopamine receptor (Homo sapiens) (UniProt P21728); assay: Displacement of [3H]SCH23390 from human dopamine D1 receptor expressed in HEKT cells at 10 uM after 90 mins by microbeta counting analysis; type: cell-based; method in brief: as §1
[45] = target: Sodium-dependent noradrenaline transporter (Homo sapiens) (UniProt P23975); assay: Displacement of [3H]nisoxetine from NET (unknown origin) expressed in HEK cells at 10 uM after 90 mins by microbeta counting analysis; type: cell-based; conditions: HEK293; method in brief: as §1
[46] = target: GABA-A receptor; anion channel (Homo sapiens) (UniProt P14867+P47870+P18507+P28472+P48169+Q99928+Q9UN88+P34903+O00591+O14764+Q8N1C3+P18505+P78334+P47869+P31644+Q16445); assay: Displacement of [3H]Muscimol from rat GABAA receptor at 10 uM after 90 mins by microbeta counting analysis; type: protein-complex assay; conditions: target entry is the homologue from another species; method in brief: as §1
[47] = target: 5-hydroxytryptamine receptor 2A (Homo sapiens) (UniProt P28223); assay: Displacement of [3H]ketanserin from human serotonin 5-HT2A receptor expressed in HEKT cells at 10 uM after 90 mins by microbeta counting analysis; type: cell-based; method in brief: as §1

Sequence of Alpha-1A adrenergic receptor (Homo sapiens) (P35348 whole entry): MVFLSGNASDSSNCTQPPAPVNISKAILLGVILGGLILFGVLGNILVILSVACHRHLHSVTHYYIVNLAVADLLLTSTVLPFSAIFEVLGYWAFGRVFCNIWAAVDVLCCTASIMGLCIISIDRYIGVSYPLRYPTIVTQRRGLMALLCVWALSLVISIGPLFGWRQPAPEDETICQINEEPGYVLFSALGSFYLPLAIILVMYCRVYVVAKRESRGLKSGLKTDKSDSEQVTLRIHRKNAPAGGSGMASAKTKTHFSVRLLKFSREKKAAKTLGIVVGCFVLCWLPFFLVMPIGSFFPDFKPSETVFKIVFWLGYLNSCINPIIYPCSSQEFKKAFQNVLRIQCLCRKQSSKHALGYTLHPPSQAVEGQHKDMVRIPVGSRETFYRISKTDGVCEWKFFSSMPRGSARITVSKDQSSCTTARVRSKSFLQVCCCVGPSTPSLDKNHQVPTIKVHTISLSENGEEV
Sequence of 5-hydroxytryptamine receptor 2B (Homo sapiens) (P41595 whole entry): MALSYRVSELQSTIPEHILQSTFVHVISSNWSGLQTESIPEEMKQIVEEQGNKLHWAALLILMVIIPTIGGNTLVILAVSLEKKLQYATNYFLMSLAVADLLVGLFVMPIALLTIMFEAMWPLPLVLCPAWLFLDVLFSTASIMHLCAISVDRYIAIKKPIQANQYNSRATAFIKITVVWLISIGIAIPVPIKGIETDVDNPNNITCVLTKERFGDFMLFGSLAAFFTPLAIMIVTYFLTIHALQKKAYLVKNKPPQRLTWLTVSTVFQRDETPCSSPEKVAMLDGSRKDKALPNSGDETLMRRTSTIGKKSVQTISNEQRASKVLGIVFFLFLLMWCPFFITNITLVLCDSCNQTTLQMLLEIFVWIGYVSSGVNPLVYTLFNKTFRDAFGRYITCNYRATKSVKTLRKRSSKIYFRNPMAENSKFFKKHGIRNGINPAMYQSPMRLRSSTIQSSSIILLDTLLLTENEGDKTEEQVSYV
Sequence of Delta-type opioid receptor (Homo sapiens) (P41143 whole entry): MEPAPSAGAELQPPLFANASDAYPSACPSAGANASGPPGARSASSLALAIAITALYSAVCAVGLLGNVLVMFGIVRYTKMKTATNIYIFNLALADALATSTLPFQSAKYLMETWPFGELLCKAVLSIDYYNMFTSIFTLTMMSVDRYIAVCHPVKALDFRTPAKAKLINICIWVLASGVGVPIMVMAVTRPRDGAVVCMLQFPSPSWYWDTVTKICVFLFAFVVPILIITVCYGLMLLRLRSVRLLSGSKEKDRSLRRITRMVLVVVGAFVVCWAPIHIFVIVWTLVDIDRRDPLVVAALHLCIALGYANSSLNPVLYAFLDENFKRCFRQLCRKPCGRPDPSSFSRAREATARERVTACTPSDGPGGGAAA
Sequence of Sodium-dependent noradrenaline transporter (Homo sapiens) (P23975 whole entry): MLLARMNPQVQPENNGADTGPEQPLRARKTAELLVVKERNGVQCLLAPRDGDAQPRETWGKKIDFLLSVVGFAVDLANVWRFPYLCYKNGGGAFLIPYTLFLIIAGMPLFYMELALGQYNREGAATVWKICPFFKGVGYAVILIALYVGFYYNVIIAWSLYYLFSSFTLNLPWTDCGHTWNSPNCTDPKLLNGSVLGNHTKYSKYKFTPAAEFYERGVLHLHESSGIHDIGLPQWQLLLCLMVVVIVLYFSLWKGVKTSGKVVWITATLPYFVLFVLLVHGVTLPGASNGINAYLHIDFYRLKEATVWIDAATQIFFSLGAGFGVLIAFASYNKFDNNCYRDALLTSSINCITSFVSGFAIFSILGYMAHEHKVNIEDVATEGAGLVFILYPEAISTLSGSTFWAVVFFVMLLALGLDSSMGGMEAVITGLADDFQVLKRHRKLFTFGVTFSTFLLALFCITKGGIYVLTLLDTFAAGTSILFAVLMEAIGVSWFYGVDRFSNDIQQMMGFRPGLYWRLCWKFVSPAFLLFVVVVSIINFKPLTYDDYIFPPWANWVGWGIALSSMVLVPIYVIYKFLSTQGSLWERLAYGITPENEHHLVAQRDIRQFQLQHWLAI
Sequence of D(1B) dopamine receptor (Homo sapiens) (P21918 whole entry): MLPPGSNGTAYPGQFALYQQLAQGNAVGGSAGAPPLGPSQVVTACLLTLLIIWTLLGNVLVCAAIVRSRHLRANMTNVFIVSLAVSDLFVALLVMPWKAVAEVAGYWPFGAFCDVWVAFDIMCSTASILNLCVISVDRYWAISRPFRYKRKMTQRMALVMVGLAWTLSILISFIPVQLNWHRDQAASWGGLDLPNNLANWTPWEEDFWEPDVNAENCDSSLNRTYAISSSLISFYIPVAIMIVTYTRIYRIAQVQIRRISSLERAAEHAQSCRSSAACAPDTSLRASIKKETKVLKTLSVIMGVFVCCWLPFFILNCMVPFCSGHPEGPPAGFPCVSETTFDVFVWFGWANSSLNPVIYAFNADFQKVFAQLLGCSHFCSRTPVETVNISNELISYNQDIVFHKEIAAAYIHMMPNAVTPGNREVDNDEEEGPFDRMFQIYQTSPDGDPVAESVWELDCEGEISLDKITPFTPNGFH
Sequence of Alpha-1B adrenergic receptor (Homo sapiens) (P35368 whole entry): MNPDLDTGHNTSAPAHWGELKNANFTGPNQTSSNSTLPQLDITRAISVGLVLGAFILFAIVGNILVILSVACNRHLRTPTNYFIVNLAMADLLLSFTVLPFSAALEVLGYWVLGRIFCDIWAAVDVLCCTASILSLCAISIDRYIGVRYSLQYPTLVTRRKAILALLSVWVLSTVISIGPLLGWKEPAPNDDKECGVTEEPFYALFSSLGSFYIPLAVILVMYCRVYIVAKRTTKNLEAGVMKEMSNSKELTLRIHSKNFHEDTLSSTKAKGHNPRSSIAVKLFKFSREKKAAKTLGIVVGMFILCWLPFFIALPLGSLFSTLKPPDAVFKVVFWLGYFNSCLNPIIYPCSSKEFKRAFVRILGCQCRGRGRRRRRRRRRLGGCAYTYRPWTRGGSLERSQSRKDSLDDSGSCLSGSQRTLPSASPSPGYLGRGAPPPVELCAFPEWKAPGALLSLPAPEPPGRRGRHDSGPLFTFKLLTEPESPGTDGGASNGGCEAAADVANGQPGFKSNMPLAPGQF
Sequence of 5-hydroxytryptamine receptor 6 (Homo sapiens) (P50406 whole entry): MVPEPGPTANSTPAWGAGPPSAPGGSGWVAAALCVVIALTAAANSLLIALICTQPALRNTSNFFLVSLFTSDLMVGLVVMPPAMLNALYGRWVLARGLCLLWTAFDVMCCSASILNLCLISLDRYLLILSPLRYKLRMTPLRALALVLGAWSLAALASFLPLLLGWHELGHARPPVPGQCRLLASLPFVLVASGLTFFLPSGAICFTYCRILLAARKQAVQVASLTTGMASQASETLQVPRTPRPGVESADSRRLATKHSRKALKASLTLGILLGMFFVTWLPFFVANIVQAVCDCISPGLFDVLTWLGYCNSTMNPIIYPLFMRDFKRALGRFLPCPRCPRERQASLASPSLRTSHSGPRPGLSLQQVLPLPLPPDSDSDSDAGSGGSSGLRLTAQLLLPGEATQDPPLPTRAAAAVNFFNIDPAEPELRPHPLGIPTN
Sequence of Muscarinic acetylcholine receptor M2 (Homo sapiens) (P08172 whole entry): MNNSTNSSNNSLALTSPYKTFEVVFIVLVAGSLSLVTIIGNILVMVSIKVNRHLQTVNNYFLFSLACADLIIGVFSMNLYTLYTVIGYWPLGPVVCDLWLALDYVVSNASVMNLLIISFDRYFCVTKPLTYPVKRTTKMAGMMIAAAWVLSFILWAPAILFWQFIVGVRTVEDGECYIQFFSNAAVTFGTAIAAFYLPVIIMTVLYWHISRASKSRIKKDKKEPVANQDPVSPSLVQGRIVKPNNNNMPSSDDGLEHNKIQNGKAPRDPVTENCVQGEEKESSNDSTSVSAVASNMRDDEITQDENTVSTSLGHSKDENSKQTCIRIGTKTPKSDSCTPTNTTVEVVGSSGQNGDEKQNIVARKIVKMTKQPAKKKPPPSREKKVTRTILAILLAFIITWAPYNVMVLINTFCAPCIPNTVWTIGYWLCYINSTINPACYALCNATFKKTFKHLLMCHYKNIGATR
Sequence of Histamine H4 receptor (Homo sapiens) (Q9H3N8 whole entry): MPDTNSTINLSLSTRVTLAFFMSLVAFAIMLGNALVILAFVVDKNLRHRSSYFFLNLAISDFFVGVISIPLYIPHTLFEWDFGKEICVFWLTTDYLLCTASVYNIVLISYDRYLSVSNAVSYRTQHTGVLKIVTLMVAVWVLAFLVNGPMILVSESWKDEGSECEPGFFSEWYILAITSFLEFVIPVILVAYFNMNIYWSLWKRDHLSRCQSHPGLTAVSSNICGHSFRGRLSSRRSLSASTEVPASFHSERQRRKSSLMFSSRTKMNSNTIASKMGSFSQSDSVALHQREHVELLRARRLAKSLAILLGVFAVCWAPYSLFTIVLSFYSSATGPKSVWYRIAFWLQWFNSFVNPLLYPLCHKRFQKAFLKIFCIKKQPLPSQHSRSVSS
Sequence of 5-hydroxytryptamine receptor 1D (Homo sapiens) (P28221 whole entry): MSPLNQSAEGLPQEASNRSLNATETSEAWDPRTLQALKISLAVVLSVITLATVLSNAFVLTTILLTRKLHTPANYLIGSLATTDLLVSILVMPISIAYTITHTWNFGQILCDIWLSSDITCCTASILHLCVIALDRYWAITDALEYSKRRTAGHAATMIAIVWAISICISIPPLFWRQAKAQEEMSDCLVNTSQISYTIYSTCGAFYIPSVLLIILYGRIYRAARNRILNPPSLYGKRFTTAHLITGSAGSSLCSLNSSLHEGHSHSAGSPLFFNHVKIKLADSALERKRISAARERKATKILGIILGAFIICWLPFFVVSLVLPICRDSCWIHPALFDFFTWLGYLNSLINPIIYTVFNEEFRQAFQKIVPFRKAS
Sequence of 5-hydroxytryptamine receptor 1E (Homo sapiens) (P28566 whole entry): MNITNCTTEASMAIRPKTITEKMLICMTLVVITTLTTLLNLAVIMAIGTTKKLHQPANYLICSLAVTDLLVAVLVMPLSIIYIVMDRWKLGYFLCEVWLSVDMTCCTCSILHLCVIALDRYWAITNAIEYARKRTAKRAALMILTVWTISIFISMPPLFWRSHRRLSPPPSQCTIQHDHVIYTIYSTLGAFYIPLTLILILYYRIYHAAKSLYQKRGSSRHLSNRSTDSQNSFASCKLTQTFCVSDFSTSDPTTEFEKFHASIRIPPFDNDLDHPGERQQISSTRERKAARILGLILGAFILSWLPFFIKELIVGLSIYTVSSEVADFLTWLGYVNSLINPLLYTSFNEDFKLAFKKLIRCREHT

COC(=O)CCc1cc2cc(C)oc(=O)c2c(O)c1O
Activity [1]: inactive | Activity [2]: inactive | Activity [3]: inactive | Activity [4]: inactive | Activity [5]: inactive | Activity [6]: inactive | Activity [7]: inactive | Activity [8]: Active | Activity [9]: inactive | Activity [10]: inactive | Activity [11]: inactive | Activity [12]: inactive | Activity [13]: inactive | Activity [14]: inactive | Activity [15]: inactive | Activity [16]: inactive | Activity [17]: inactive | Activity [18]: inactive | Activity [19]: inactive | Activity [20]: inactive | Activity [21]: inactive | Activity [22]: inactive | Activity [23]: inactive | Activity [24]: inactive | Activity [25]: Not Active | Activity [26]: inactive | Activity [27]: inactive | Activity [28]: inactive | Activity [29]: inactive | Activity [30]: inactive | Activity [31]: inactive | Activity [32]: inactive | Activity [33]: inactive | Activity [34]: inactive | Activity [35]: inactive | Activity [36]: inactive | Activity [37]: inactive | Activity [38]: inactive | Activity [39]: inactive | Activity [40]: inactive | Activity [41]: inactive | Activity [42]: inactive | Activity [43]: inactive | Activity [44]: inactive | Activity [45]: inactive | Activity [46]: inactive | Activity [47]: inactive
